Paper PMC4086711 (European journal of pain (London, England), 2011)
Where a name gives a salt, the structure may show the parent alone.

Tests used:
MOR = assay: Ca2+ mobilization; assay type: cell-based; conditions: agonist; HEK-293 with chimeric G-protein delta6-Gqi4-myr
Method in brief: (§1)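 HEK-293 cells stably expressing the receptor, grown in DMEM with 10% FCS at 37 °C in 7% CO2, were transiently transfected with Δ6-Gqi4-myr (100 ng per 60,000 cells). After one day, cells were loaded with Ca2+ dye for 60 min and stimulated with increasing ligand concentrations to give dose–response curves and EC50. Each experiment was run at least three times in triplicate; values are means ± SEM.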

KOR = assay: Ca2+ mobilization; assay type: cell-based; conditions: agonist; HEK-293 with chimeric G-protein delta6-Gqi4-myr
Method in brief: as §1

COC(=O)N1CCN(C(=O)Cc2ccc(Cl)c(Cl)c2)C(CN2CCCC2)C1 (centres unmarked) [GR89, 696, 4-[(3,4-Dichlorophenyl)acetyl]-3-(1-pyrrolidinylmethyl)-1-piperazine-carboxylic acid methyl ester fumarate]
pEC50 (M) / MOR (MOR): 7.2 ± 0.2 pEC50 (M)
pEC50 (M) / KOR (KOR): 10.1 ± 0.2 pEC50 (M)
